How the values were obtained:
[1] = PD assessments with CNS scales; format: in vivo, human
[2] = test system: alpha-synuclein oligomer, total tau, phosphor-tau; assay: MAD study, PD biomarkers; format: in vivo, human
How it was run: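 Healthy male volunteers in the MAD part: young (19–45 y) or elderly (>60 y), randomized 6 active : 2 placebo per cohort, oral dosing once daily for 7 days. Blood and CSF sampled for alpha-synuclein oligomer, and CSF for total and phospho-tau, at day 1 predose and day 7, 1 h after last dose. CSF (about 2 mL) by lumbar puncture at L3–L4. Protein levels were measured by an external biomarker core.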

Cc1nn(Cc2ccc(Br)cc2)c(C)c1NC(=O)CSc1ccccc1 [KM-819]
Bond and Lader VAS ([1]; SAD and MAD): No signs of KM-819 treatment-related effects
C-SSRS ([1]; SAD and MAD): no apparent treatment or cohort differences
K-WAIS-IV ([1]; SAD and MAD): no clear treatments differences
POMS ([1]; SAD and MAD): no apparent treatment or cohort differences
effects on the estimated pharmacodynamic variables ([1]; whole study): No clear treatment-related effects
Alpha-synuclein oligomer, CSF, change from baseline (day 1 predose) to day 7, mean (SD) ([2]; 30 mg QD, young): 49.94 (72.09) pg/mL
Alpha-synuclein oligomer, plasma, change from baseline (day 1 predose) to day 7, mean (SD) ([2]; 30 mg QD, young): 3,884.41 pg/mL
Phosphor-tau, CSF, change from baseline (day 1 predose) to day 7, mean (SD) ([2]; 30 mg QD, young): 6.41 (19.04) pg/mL
Total tau, CSF, change from baseline (day 1 predose) to day 7, mean (SD) ([2]; 30 mg QD, young): 60.30 (64.42) pg/mL
Alpha-synuclein oligomer, CSF, change from baseline (day 1 predose) to day 7, mean (SD) ([2]; 100 mg QD, young): −252.56 (643.49) pg/mL
Alpha-synuclein oligomer, plasma, change from baseline (day 1 predose) to day 7, mean (SD) ([2]; 100 mg QD, young): 575.46 (18,379.46) pg/mL
Phosphor-tau, CSF, change from baseline (day 1 predose) to day 7, mean (SD) ([2]; 100 mg QD, young): 0.21 (1.13) pg/mL
Total tau, CSF, change from baseline (day 1 predose) to day 7, mean (SD) ([2]; 100 mg QD, young): 9.23 (15.82) pg/mL
Alpha-synuclein oligomer, CSF, change from baseline (day 1 predose) to day 7, mean (SD) ([2]; 200 mg QD, elderly): 34.87 (51.42) pg/mL
Alpha-synuclein oligomer, plasma, change from baseline (day 1 predose) to day 7, mean (SD) ([2]; 200 mg QD, elderly): −11,712.09 pg/mL
Phosphor-tau, CSF, change from baseline (day 1 predose) to day 7, mean (SD) ([2]; 200 mg QD, elderly): 5.16 (10.88) pg/mL
Total tau, CSF, change from baseline (day 1 predose) to day 7, mean (SD) ([2]; 200 mg QD, elderly): 29.30 (100.07) pg/mL
Alpha-synuclein oligomer, CSF, change from baseline (day 1 predose) to day 7, mean (SD) ([2]; 200 mg QD, young): 0.60 (18.22) pg/mL
Alpha-synuclein oligomer, plasma, change from baseline (day 1 predose) to day 7, mean (SD) ([2]; 200 mg QD, young): 3,809.51 pg/mL
Phosphor-tau, CSF, change from baseline (day 1 predose) to day 7, mean (SD) ([2]; 200 mg QD, young): 4.47 (7.88) pg/mL
Total tau, CSF, change from baseline (day 1 predose) to day 7, mean (SD) ([2]; 200 mg QD, young): −3.16 (15.01) pg/mL
Alpha-synuclein oligomer, CSF, change from baseline (day 1 predose) to day 7, mean (SD) ([2]; 400 mg QD, young): 18.21 (103.83) pg/mL
Alpha-synuclein oligomer, plasma, change from baseline (day 1 predose) to day 7, mean (SD) ([2]; 400 mg QD, young): −64,843.29 pg/mL
Phosphor-tau, CSF, change from baseline (day 1 predose) to day 7, mean (SD) ([2]; 400 mg QD, young): 6.70 (11.82) pg/mL
Total tau, CSF, change from baseline (day 1 predose) to day 7, mean (SD) ([2]; 400 mg QD, young): 27.86 (66.07) pg/mL
